Test results as given in ChEMBL document CHEMBL1141116, “Synthesis and structure-activity relationship of the first nonpeptidergic inverse agonists for the human cytomegalovirus encoded chemokine receptor US28” (J Med Chem, 2005).

Experiments:
[1] = target: T1, G-protein coupled receptor homolog US28 (Human cytomegalovirus (strain AD169) (HHV-5) (Human herpesvirus 5), UniProt P69332); assay: Inhibitory concentration against chemokine receptor US28 expressed in COS-7 cells using [125I]-CCL5; type: cell-based, Human betaherpesvirus 5
T1 sequence (P69332 whole entry): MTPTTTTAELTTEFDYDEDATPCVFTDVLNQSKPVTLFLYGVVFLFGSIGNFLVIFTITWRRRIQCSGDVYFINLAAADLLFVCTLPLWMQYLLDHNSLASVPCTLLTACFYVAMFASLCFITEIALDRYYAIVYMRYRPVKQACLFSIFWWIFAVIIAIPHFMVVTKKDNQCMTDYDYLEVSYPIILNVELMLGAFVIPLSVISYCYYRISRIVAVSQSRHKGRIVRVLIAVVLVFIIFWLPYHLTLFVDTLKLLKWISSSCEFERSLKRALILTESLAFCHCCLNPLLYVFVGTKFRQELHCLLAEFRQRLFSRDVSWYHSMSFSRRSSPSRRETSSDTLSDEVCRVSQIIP
Summary of the method: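 Whole US28-transfected COS-7 cells, 48 h post-transfection, incubated 3 h at 4 °C with 0.3 nM [125I]CCL5 in 50 mM Hepes pH 7.4, 1 mM CaCl2, 5 mM MgCl2, 0.5% BSA ± varying compound concentrations. Four washes at 4 °C with buffer plus 0.5 M NaCl; nonspecific binding with 0.1 μM unlabeled CCL5. IC50 as mean, interval from ≥3 experiments unless noted.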

[2] = target: T1, G-protein coupled receptor homolog US28; assay: Effective concentration against US28-mediated inositol phosphate production in COS-7 cells; type: functional, cell-based
Summary of the method: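 COS-7 cells transiently transfected (DEAE-dextran, 2 μg DNA per million cells, pcDEF3-US28); 24 h post-transfection labeled overnight with 2 μCi/ml myo-[2-3H]inositol in inositol-free medium. After 10 min wash, 2 h incubation in DMEM with 25 mM HEPES pH 7.4 and 20 mM LiCl ± varying compound concentrations; stopped with cold 10 mM formic acid, [3H]inositol phosphates isolated by anion exchange, scintillation counted. EC50 as mean, interval from ≥3 experiments.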

SMILES | IC50 [1] | EC50 [2]
OC1(c2ccc(Cl)cc2)CCN(CCCCc2ccccc2)CC1 | 14.8 µM | –
COc1ccc(C2(O)CCN(CCCC(C#N)(c3ccccc3)c3ccccc3)CC2)cc1 | 72.4 µM | 28.8 µM
N#CC(CCCN1CCC(O)(c2ccccc2)CC1)(c1ccccc1)c1ccccc1 | 35.5 µM | 28.2 µM
N#CC(CCCN1CCN(c2ccc(Cl)cc2)CC1)(c1ccccc1)c1ccccc1 | > 100 µM | > 100 µM
OC1(c2ccc(Cl)cc2)CCN(CCCOc2ccccc2)CC1 | 61.7 µM | –
Cc1ccc(C2(O)CCN(CCCC(C#N)(c3ccccc3)c3ccccc3)CC2)cc1 | 60.3 µM | –
N#CC(CCCN1CCC(O)(c2ccc(Br)cc2)CC1)(c1ccccc1)c1ccccc1 | 19.5 µM | –
N#CC(CCCN1CCC(O)CC1)(c1ccccc1)c1ccccc1 | > 100 µM | > 100 µM
COc1ccc(C(CCCN2CCC(O)(c3ccc(Cl)cc3)CC2)c2ccccc2)cc1 (configuration not stated) | 15.5 µM | –
CCOC(=O)C1CCN(CCCC(C#N)(c2ccccc2)c2ccccc2)CC1 | 34.7 µM | > 100 µM
N#CC(CCCN1CCC(O)(c2ccc(Cl)c(Cl)c2)CC1)(c1ccccc1)c1ccccc1 | 38 µM | –
OC1(c2ccc(Cl)cc2)CCN(CCCC(c2ccccc2)c2ccc(Cl)c(Cl)c2)CC1 (configuration not stated) | 15.8 µM | –
N#CC(CCCN1CCC(C(=O)O)CC1)(c1ccccc1)c1ccccc1 | > 100 µM | > 100 µM
N#CC1(c2ccccc2)CCN(CCCC(C#N)(c2ccccc2)c2ccccc2)CC1 | > 100 µM | > 100 µM
N#CC(CCCN1CCC(c2ccc(Cl)cc2)CC1)(c1ccccc1)c1ccccc1 | – | 13.8 µM
Cc1ccccc1C(CCCN1CCC(O)(c2ccc(Cl)cc2)CC1)c1ccccc1 (configuration not stated) | 5.5 µM | 9.8 µM
OC1(c2ccc(Cl)cc2)CCN(CCCC(c2ccccc2)c2ccc(Cl)cc2)CC1 (configuration not stated) | 17 µM | –

SMILES | IC50 [1] | EC50 [2]
N#CC(CCCN1CCC(O)(Cc2ccccc2)CC1)(c1ccccc1)c1ccccc1 | 63.1 µM | –
OC1(c2ccc(Cl)cc2)CCN(CCCC(c2ccccc2)c2ccccc2)CC1 | 6.5 µM | 4.2 µM
N#CC(CCCN1CCC(C(N)=O)CC1)(c1ccccc1)c1ccccc1 | > 100 µM | > 100 µM
OC1(c2ccc(Cl)cc2)CCN(CCCC(c2ccc(Cl)cc2)c2ccc(-c3ccccc3)cc2)CC1 (configuration not stated) | > 100 µM | > 100 µM
N#CC(CCCN1CCC(=C(c2ccccc2)c2ccccc2)CC1)(c1ccccc1)c1ccccc1 | > 100 µM | > 100 µM
O=C(CCCN1CCC(O)(c2ccc(Cl)cc2)CC1)c1ccccc1 | > 100 µM | –
C[N+]1(CCCC(C#N)(c2ccccc2)c2ccccc2)CCC(O)(c2ccc(Cl)cc2)CC1 (configuration not stated) | > 100 µM | > 100 µM
Cc1ccc(C(CCCN2CCC(O)(c3ccc(Cl)cc3)CC2)c2ccccc2)cc1 (configuration not stated) | 30.9 µM | 11.5 µM
N#CC(CCCN1CC=C(c2ccc(Cl)cc2)CC1)(c1ccccc1)c1ccccc1 | > 100 µM | > 100 µM
N#CC(CCCN1CCC(O)(c2ccc(Cl)c(C(F)(F)F)c2)CC1)(c1ccccc1)c1ccccc1 | 45.7 µM | –
OC(CCCN1CCC(O)(c2ccc(Cl)cc2)CC1)c1ccccc1 (configuration not stated) | > 100 µM | > 100 µM
CC1(O)CCN(CCCC(C#N)(c2ccccc2)c2ccccc2)CC1 | > 100 µM | > 100 µM
OC1(c2ccc(Cl)cc2)CCN(CCCC(c2ccc(Cl)cc2)c2ccc(Cl)cc2)CC1 | 17.4 µM | –
Cc1cccc(C(CCCN2CCC(O)(c3ccc(Cl)cc3)CC2)c2ccccc2)c1 (configuration not stated) | 11.5 µM | –
CCCCC1(O)CCN(CCCC(C#N)(c2ccccc2)c2ccccc2)CC1 | > 100 µM | > 100 µM
N#CC(CCCN1CCC(O)(c2ccc(Cl)cc2)CC1)(c1ccccc1)c1ccccc1 [BERLEX COMPOUND] | 9.3 µM | 3.2 µM
